ChEMBL document CHEMBL3112577, “Discovery of novel chiral diazepines as bombesin receptor subtype-3 (BRS-3) agonists with low brain penetration” (Bioorg Med Chem Lett, 2014)
≈ marks a conversion by molar mass, not a printed value.

Assays:
[1] = biological target: T1, Bombesin receptor subtype-3 (Mus musculus, UniProt O54798); test: Agonist activity at mouse BRS-3 expressed in CHOK1 cells after 1 hr by HTRF assay; format: cell-based, CHO-K1
T1 sequence (O54798 whole entry): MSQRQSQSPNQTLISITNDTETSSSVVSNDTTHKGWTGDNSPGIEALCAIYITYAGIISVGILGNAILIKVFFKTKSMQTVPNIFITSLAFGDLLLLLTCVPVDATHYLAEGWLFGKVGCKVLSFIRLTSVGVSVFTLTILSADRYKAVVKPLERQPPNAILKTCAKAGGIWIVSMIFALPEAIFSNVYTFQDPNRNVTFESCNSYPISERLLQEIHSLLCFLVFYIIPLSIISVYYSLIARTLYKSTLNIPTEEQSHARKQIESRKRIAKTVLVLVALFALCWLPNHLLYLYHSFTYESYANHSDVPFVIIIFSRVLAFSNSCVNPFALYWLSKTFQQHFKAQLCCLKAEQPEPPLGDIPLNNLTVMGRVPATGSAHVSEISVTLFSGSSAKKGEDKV
Procedure, shortened: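 CHO-K1 cells stably expressing mouse BRS-3 were plated at 200,000 cells/well and grown 24 h at 37 °C in CO₂. Compounds in HAM with 0.1% BSA plus 20 mM LiCl were added for 1 h at 37 °C. IP1 was detected by HTRF with d2-IP1 and cryptate anti-IP1 antibody after overnight at 4 °C in the dark, read as the 665/620 nm ratio and converted with on-plate IP1 standards. EC50 came from a nonlinear curve fit, averaged over at least 3 runs.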

[2] = Octanol-phosphate buffered saline distribution coefficient, log D of the compound at pH 7.4; format: physicochemical
Procedure, shortened: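 LogD was measured as partitioning between 1-octanol and phosphate-buffered saline at pH 7.4.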

[3] = biological target: T2, Bombesin receptor subtype-3 (Homo sapiens, UniProt P32247); test: Agonist activity at human BRS-3 expressed in CHOK1 cells after 1 hr by HTRF assay; format: cell-based, CHO-K1
T2 sequence (P32247 whole entry): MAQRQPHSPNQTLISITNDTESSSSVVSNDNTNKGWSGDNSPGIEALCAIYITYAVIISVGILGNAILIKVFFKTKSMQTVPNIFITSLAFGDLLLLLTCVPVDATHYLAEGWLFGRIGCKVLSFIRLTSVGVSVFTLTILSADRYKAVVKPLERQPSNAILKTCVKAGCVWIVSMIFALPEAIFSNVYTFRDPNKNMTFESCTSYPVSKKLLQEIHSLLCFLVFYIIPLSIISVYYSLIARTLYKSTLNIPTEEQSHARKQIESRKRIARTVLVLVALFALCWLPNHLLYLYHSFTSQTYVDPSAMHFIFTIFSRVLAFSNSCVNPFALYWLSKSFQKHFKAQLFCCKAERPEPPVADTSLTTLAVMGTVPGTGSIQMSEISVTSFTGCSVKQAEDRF

[4] = Metabolic stability in mouse liver microsomes assessed as compound remaining after 0.5 hrs; format: ADME, Microsome; settings: read-out: Stability
Procedure, shortened: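 Compound was incubated 0.5 h with mouse liver microsomes and the percentage of parent remaining was reported.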

[5] = Solubility of the compound in JP2; format: physicochemical
[6] = Half life in mouse at 10 mg/kg, po; format: ADME, organism-based; design: dose 10 mg/kg, route oral; settings: in vivo
Procedure, shortened: (§1)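 Two mice per compound given 10 mg/kg orally in DMA/PG/(20%HPbCD/saline) 10/10/80; values are the average of the 2 mice.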

[7] = Fraction unbound in mouse plasma; format: ADME, cell-free
[8] = Solubility of the compound in JP1; format: physicochemical
[9] = Ratio of drug level in brain to plasma of mouse at 30 mg/kg, po after 2.5 hrs; format: ADME, organism-based; design: dose 30 mg/kg, route oral
Procedure, shortened: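 Mice given a single oral dose of 30 mg/kg. Brain and plasma concentrations were measured 2.5 h after dosing, and Kp brain was taken as the brain-to-plasma concentration ratio.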

[10] = Cmax in mouse at 10 mg/kg, po; format: ADME, organism-based; design: dose 10 mg/kg, route oral; settings: in vivo; procedure, shortened: as §1
[11] = AUC in mouse at 10 mg/kg, po; format: ADME, organism-based; design: dose 10 mg/kg, route oral; settings: plasma; procedure, shortened: as §1

Row | Compound | EC50 [1] | logD [2] | EC50 [3] | further results
1 | O=C(Cc1cccc(Oc2cccc(F)c2)c1)N1CCNc2nc(C(F)(F)F)ccc2C1 | 8.7 nM | 4.8 | 6.8 nM | 
2 | COc1cccc(CC(=O)N2CCNc3nc(C(F)(F)F)ccc3C2)c1 | 1780 nM |  | 2040 nM | 
3 | CC(C)COc1cccc(CC(=O)N2CCNc3nc(C(F)(F)F)ccc3C2)c1 | 62 nM | 4.3 | 70 nM | 
4 | CC(C)(C)COc1cccc(CC(=O)N2CCNc3nc(C(F)(F)F)ccc3C2)c1 | 121 nM |  | 199 nM | 
5 | Cc1ccc(Oc2cccc(CC(=O)N3CCNc4nc(C(F)(F)F)ccc4[C@H]3CC(=O)O)c2)cn1 | 3.5 nM | 0.3 | 1.7 nM | remaining at 0.5 h [4]: 94%; solubility [5]: 950 µg/mL (≈ 1900 µM); half-life [6]: 2.6 h; fraction unbound [7]: 0.046; solubility [8]: 960 µg/mL (≈ 1920 µM); Kp at 2.5 h [9]: 0.002; Cmax [10]: 90 ng/mL; AUC [11]: 200 ng·h/mL
6 | CC(C)C1CN(Cc2ccccc2)c2ccccc2CN1C(=O)Nc1cccc(N2CCOCC2)c1 (stereo not given) | 34 nM |  | 131 nM | 
7 | CC(C)COc1cccc(CC(=O)N2CCNc3nc(C(F)(F)F)ccc3[C@H]2CC(=O)O)c1 | 62 nM | 0.9 | 17 nM | remaining at 0.5 h [4]: 70%; solubility [5]: 810 µg/mL (≈ 1740 µM); half-life [6]: 3.7 h; fraction unbound [7]: 0.033; solubility [8]: 40 µg/mL (≈ 85.9 µM); Kp at 2.5 h [9]: 0.043; Cmax [10]: 360 ng/mL; AUC [11]: 390 ng·h/mL
8 | O=C(Cc1ccc(Oc2ccccc2)cc1)N1Cc2ccc(C(F)(F)F)nc2Nc2ccccc21 | > 10000 nM |  | 368 nM | 
9 | O=C(Cc1cccc(OC2CCCC2)c1)N1CCNc2nc(C(F)(F)F)ccc2C1 | 100 nM |  | 41 nM | 
10 | O=C(Cc1cccc(Oc2ccccc2)c1)N1Cc2ccc(C(F)(F)F)nc2Nc2ccccc21 | 46 nM |  | 25 nM | 
11 | O=C(O)C1c2ccc(C(F)(F)F)nc2NCCN1C(=O)Cc1cccc(Oc2ccccc2)c1 (stereo not given) | 2260 nM |  | 1560 nM | 
12 | O=C(Cc1cccc(Oc2ccccc2)c1)N1CCNc2nc(C(F)(F)F)ccc2C1CO (stereo not given) | 19 nM | 4.1 | 12 nM | 
13 | CC(C)(C)c1ccc(C(=O)N2Cc3ccc(C(F)(F)F)nc3Nc3ccccc32)cc1 | > 10000 nM |  | > 10000 nM | 
14 | CC(C)(O)c1nc(-c2cccc3c2N(S(=O)(=O)c2ccc(OC(F)(F)F)cc2)Cc2ccc(C(F)(F)F)nc2N3)no1 | 22 nM |  | 1.4 nM | 
15 | O=C(Cc1cccc(Oc2ccc(F)cc2)c1)N1CCNc2nc(C(F)(F)F)ccc2C1 | 2.7 nM | 4.6 | 3.6 nM | 
16 | O=C(Cc1cccc(Oc2ccccc2F)c1)N1CCNc2nc(C(F)(F)F)ccc2C1 | 3.5 nM | 4.5 | 6.9 nM | 
17 | O=C(Cc1cccc(OC2CCCCC2)c1)N1CCNc2nc(C(F)(F)F)ccc2C1 | 8.7 nM | 4.4 | 8.1 nM | 

Row | Compound | EC50 [1] | logD [2] | EC50 [3] | further results
18 | O=C(Cc1cccc(Oc2ccccc2)c1)N1CCNc2nc(C(F)(F)F)ccc2C1CCO (stereo not given) | 11 nM |  | 11 nM | 
19 | CC(C)Oc1cccc(CC(=O)N2CCNc3nc(C(F)(F)F)ccc3C2)c1 | 569 nM |  | 381 nM | 
20 | O=C(Cc1cccc(Oc2cccnc2)c1)N1CCNc2nc(C(F)(F)F)ccc2C1 | 106 nM | 3.2 | 156 nM | 
21 | O=C(O)CC1c2ccc(C(F)(F)F)nc2NCCN1C(=O)Cc1cccc(Oc2ccccc2)c1 (stereo not given) | 15 nM | 1.2 | 13 nM | 
22 | O=C(O)C[C@@H]1c2ccc(C(F)(F)F)nc2NCCN1C(=O)Cc1cccc(Oc2ccccc2)c1 | 3.4 nM | 1.2 | 1.6 nM | 
23 | Cc1ccc(Oc2cccc(CC(=O)N3CCNc4nc(C(F)(F)F)ccc4C3)c2)cc1 | 1 nM | > 4.8 | 1.3 nM | 
24 | CC(=O)N1Cc2ccccc2N(Cc2ccccc2)CC1C(C)C (stereo not given) | 256 nM |  | 916 nM | 
25 | O=C(Cc1cccc(Oc2ccccc2)c1)N1CCNc2nc(C(F)(F)F)ccc2C1 | 12.2 nM | 4.5 | 8.5 nM | remaining at 0.5 h [4]: 0.7%; solubility [5]: 5.1 µg/mL (≈ 11.9 µM); half-life [6]: 0.82 h; fraction unbound [7]: 0.0067; solubility [8]: 11 µg/mL (≈ 25.7 µM); Kp at 2.5 h [9]: 0.72; Cmax [10]: 60 ng/mL; AUC [11]: 41 ng·h/mL
26 | Cc1ccc(Oc2cccc(CC(=O)N3CCNc4nc(C(F)(F)F)ccc4C3)c2)cn1 | 2.8 nM | 3.6 | 9.5 nM | 
27 | CC(C)(C)c1ccc(CC(=O)N2Cc3ccc(C(F)(F)F)nc3Nc3ccccc32)cc1 | 227 nM |  | 48 nM | 
28 | CCOc1cccc(CC(=O)N2CCNc3nc(C(F)(F)F)ccc3C2)c1 | 1210 nM |  | 2050 nM | 
29 | O=C(Cc1cccc(Oc2ccccn2)c1)N1CCNc2nc(C(F)(F)F)ccc2C1 | 244 nM | 3.2 | 254 nM | 
30 | O=C(Cc1cccc(Oc2ccncc2)c1)N1CCNc2nc(C(F)(F)F)ccc2C1 | 621 nM | 3.3 | 977 nM | 
31 | O=C(Nc1cccc(Oc2ccccc2)c1)N1CCNc2nc(C(F)(F)F)ccc2C1 | 1380 nM |  | 4380 nM | 
32 | O=C(O)C[C@@H]1c2ccc(C(F)(F)F)nc2NCCN1C(=O)Cc1cccc(Oc2ccc(F)cc2)c1 | 2.7 nM | 1.2 | 1.7 nM | 
33 | CCCCOc1cccc(CC(=O)N2CCNc3nc(C(F)(F)F)ccc3C2)c1 | 52 nM |  | 59 nM | 
34 | O=C(O)C[C@H]1c2ccc(C(F)(F)F)nc2NCCN1C(=O)Cc1cccc(Oc2ccccc2)c1 | 3120 nM | 1.2 | 2070 nM | 
